Experimental data from ChEMBL document CHEMBL4014335, “Activation of Phenyl 4-(2-Oxo-3-alkylimidazolidin-1-yl)benzenesulfonates Prodrugs by CYP1A1 as New Antimitotics Targeting Breast Cancer Cells” (J Med Chem, 2017).
Calls of active or inactive are those of the source. The calls are words filed in the database; no cut-off is given here.

How the values were obtained:
[1] = Selectivity ratio of IC50 for ER/PR/HER2 deficient human MDA-MB-231 cells to IC50 for ER/PR/HER2 deficient human MDA-MB-468 cells; type: functional
Procedure, shortened: (§1)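 Ratio is IC50 in reference line over IC50 in sensitive line. […] Cells in DMEM with 5% calf serum at 37 °C. At least two experiments, triplicate cultures; assay accepted when relative SD < 10%.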

Cytochrome P450 1A1 = molecular target: T1, Cytochrome P450 1A1 (Homo sapiens, UniProt P04798); assay: Inhibition of human supersomes CYP1A1-mediated 7-ethoxyresorufin conversion to fluorescent resorufin preincubated with 7-ethoxyresorufin for 5 mins followed by addition of NADPH regenerating system measured for 15 mins by EROD assay; type: ADME
T1 sequence (P04798 whole entry): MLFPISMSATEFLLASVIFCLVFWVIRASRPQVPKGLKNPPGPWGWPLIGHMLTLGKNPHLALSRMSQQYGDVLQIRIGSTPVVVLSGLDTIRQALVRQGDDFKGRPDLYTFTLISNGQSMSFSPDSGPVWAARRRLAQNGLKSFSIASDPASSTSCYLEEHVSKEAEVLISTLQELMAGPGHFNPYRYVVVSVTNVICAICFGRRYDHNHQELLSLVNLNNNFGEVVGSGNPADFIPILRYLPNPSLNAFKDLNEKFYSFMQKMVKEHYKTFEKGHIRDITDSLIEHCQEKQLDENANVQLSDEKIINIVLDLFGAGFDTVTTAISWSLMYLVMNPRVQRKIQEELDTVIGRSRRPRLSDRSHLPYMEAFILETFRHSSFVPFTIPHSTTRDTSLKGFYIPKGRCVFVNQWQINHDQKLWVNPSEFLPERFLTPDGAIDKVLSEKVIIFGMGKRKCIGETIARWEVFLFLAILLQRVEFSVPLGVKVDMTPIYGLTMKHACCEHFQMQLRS
Procedure, shortened: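 EROD assay with human CYP1A1 supersomes containing reductase, in potassium phosphate buffer. Drug final 32–31 600 nM and 7-ethoxyresorufin 94–3 000 nM, with 0.35% DMSO, preincubated 5 min at 37 °C. Reaction started with NADPH-regenerating system and 0.15 pmol CYP1A1 in 150 µL. Initial velocity taken from 1–5 min; Vmax and Km from Lineweaver-Burk plot.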

HT-1080 [2] = assay: Antiproliferative activity against human wild type HT1080 cells after 72 hrs by SRB assay; type: functional, cell-based; settings: HT-1080, 72 h
Procedure, shortened: (§2)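 SRB antiproliferative assay (modified NCI protocol). Cells seeded per well (SK-BR-3, MDA-MB-231, T47D, HT-1080, HT-1080 CYP1A1 and empty-vector: 3.0 x 10^3; MDA-MB-468: 5.0 x 10^3; MCF7: 7.5 x 10^3), preincubated 24 h. DMSO-solubilized drug added at 0.75 to 1.0 x 10^5 nM, then 72 h. Fixed with cold 10% TCA, stained with 0.1% sulforhodamine B, absorbance read at 530-565 nm. At least two experiments, triplicate cultures.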

HT-1080 [3] = assay: Antiproliferative activity against human HT1080 cells transfected with CYP1A1 after 72 hrs by SRB assay; type: functional, cell-based; settings: HT-1080, 72 h; procedure, shortened: as §2
MDA-MB-468 [4] = assay: Antiproliferative activity against ER/PR/HER2 deficient human MDA-MB-468 cells after 72 hrs by SRB assay; type: functional, cell-based; settings: MDA-MB-468, 72 h; procedure, shortened: as §2
SK-BR-3 = assay: Antiproliferative activity against ER/PR deficient and HER2 expressing human SKBR3 cells after 72 hrs by SRB assay; type: functional, cell-based; settings: SK-BR-3, 72 h; procedure, shortened: as §2
HT-1080 [5] = assay: Antitumor activity against human HT1080 cells implanted in chicken chorioallantoic membrane assessed as tumor growth inhibition at 1 ug/egg, iv administered on day 11 post implantation measured on day 17; type: functional
Procedure, shortened: (§3)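 Chick CAM tumor model using HT-1080 cells (wild-type or stably transfected with CYP1A1 or empty plasmid). Eggs incubated 10 d. On day 11, drug in DMSO (40 mM stock) was diluted in cremophor/EtOH/PBS (6.25/6.25/87.5), DMSO kept below 0.5%, and given iv in 100 µL to 10-12 eggs. Tumors excised on day 17 and wet-weighed. Two independent experiments (20-24 eggs); embryo deaths and toxicity recorded.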

HT-1080 [6] = assay: Antitumor activity against CYP1A1 transfected human HT1080 cells implanted in chicken chorioallantoic membrane assessed as tumor growth inhibition at 1 ug/egg, iv administered on day 11 post implantation measured on day 17; type: functional; procedure, shortened: as §3
HT-1080 [7] = assay: Antiproliferative activity against human HT1080 cells transfected with pCMV6-AC empty plasmid after 72 hrs by SRB assay; type: functional, cell-based; settings: HT-1080, 72 h; procedure, shortened: as §2
MCF7 [8] = assay: Antiproliferative activity against human MCF7 cells after 72 hrs by SRB assay; type: functional, cell-based; settings: MCF7, 72 h; procedure, shortened: as §2
[9] = Selectivity ratio of IC50 for ER/PR/HER2 deficient human MDA-MB-231 cells to IC50 for ER/PR/HER2 expressing human T47D cells; type: functional; procedure, shortened: as §1
MDA-MB-231 = assay: Antiproliferative activity against ER/PR/HER2 deficient human MDA-MB-231 cells after 72 hrs by SRB assay; type: functional, cell-based; settings: MDA-MB-231, 72 h; procedure, shortened: as §2
[10] = Selectivity ratio of IC50 for ER/PR/HER2 deficient human MDA-MB-231 cells to IC50 for human MCF7 cells; type: functional; procedure, shortened: as §1
[11] = Selectivity ratio of IC50 for ER/PR/HER2 deficient human MDA-MB-231 cells to IC50 for ER/PR deficient and HER2 expressing human SKBR3 cells; type: functional; procedure, shortened: as §1
T47D = assay: Antiproliferative activity against ER/PR/HER2 expressing human T47D cells after 72 hrs by SRB assay; type: functional, cell-based; procedure, shortened: as §2
HT-1080 [12] = assay: Antitumor activity against empty plasmid transfected human HT1080 cells implanted in chicken chorioallantoic membrane assessed as tumor growth inhibition at 1 ug/egg, iv administered on day 11 post implantation measured on day 17; type: functional; procedure, shortened: as §3
HT-1080 [13] = assay: Selectivity ratio of IC50 for HT1080 cells transfected with pCMV6-AC empty plasmid to IC50 for human HT1080 cells transfected with CYP1A1; type: functional
Procedure, shortened: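 Ratio is IC50 (HT-1080 empty vector) over IC50 (HT-1080 CYP1A1). Both lines stably transfected (pCMV6-AC plasmids) and kept under G418 selection, seeded at 3.0 x 10^3 cells. IC50s from SRB antiproliferative assay.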

MCF7 [14] = assay: Cell cycle arrest in human MCF7 cells assessed as accumulation at S phase at 50 nM after 24 hrs by DAPI-staining based FACS analysis (reference value: 10.6%); type: functional
M21 = assay: Antiproliferative activity against human M21 cells after 48 hrs by SRB assay; type: functional, cell-based; settings: M21, 48 h
Procedure, shortened: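 SRB assay run as in the NCI screen with slight modifications. Seeding: HT-29 5.0 x 10^3, M21 3.5 x 10^3, MCF7 7.5 x 10^3 cells; cells preincubated 24 h. Drug in DMSO added at 0.75 to 1.0 x 10^5 nM for 48 h. TCA fixation, sulforhodamine B staining, absorbance 530-565 nm. At least two experiments in triplicate; runs accepted only when relative SD < 10%.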

MDA-MB-468 [15] = assay: Cytotoxicity against human MDA-MB-468 cells after 72 hrs in presence of CYP1A1 inhibitor alpha-naphthoflavone by SRB assay; type: functional, cell-based
Procedure, shortened: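 MDA-MB-468 cells co-incubated for 72 h with drug plus a subtoxic concentration of a CYP inhibitor. Viability read by SRB assay: TCA fixation, sulforhodamine B staining, absorbance at 530-565 nm.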

SMILES | Ratio IC50 [1] | IC50 (HT-1080 [2]) | IC50 (HT-1080 [3]) | IC50 (MDA-MB-468 [4]) | IC50 (SK-BR-3) | TGI (HT-1080 [5]) | TGI (HT-1080 [6]) | IC50 (HT-1080 [7]) | IC50 (MCF7 [8]) | Ratio IC50 [9] | IC50 (MDA-MB-231) | Ratio IC50 [10] | Ratio IC50 [11] | IC50 (T47D) | TGI (HT-1080 [12]) | Ratio IC50 (HT-1080 [13]) | further results
COc1cc(OS(=O)(=O)c2ccc(N3CCNC3=O)cc2)cc(OC)c1OC | 1.4 | 3.6 nM | 1.7 nM | 4.6 nM | 3.1 nM | 51% | 32% | 3.3 nM | 3.1 nM | 1 | 6.4 nM | 2.1 | 2.1 | 6.2 nM | 21% | 1.9 | Ki (Cytochrome P450 1A1): Not Active
CCCCN1CCN(c2ccc(S(=O)(=O)Oc3cc(OC)c(OC)c(OC)c3)cc2)C1=O | 590 | 5500 nM | 13 nM | 10 nM | 2 nM | 15% | 49% | 47000 nM | 5.5 nM | 300 | 6000 nM | 1100 | 3000 | 20 nM | inactive | 3600 | Ki (Cytochrome P450 1A1; read-out: Ki): 540 nM; Activity (MCF7 [14]): 1.8%; IC50 (M21): 3800 nM; Activity (MDA-MB-468 [15]): inactive
